Consider 2 molecules from ChEMBL document CHEMBL1138590, “Discovery of novel dihydro-9,10-ethano-anthracene carboxamides as glucocorticoid receptor modulators” (Bioorg Med Chem Lett, 2009).

In assay [1] the target is T1, Glucocorticoid receptor (Homo sapiens, UniProt P04150).
T1 sequence (P04150 whole entry): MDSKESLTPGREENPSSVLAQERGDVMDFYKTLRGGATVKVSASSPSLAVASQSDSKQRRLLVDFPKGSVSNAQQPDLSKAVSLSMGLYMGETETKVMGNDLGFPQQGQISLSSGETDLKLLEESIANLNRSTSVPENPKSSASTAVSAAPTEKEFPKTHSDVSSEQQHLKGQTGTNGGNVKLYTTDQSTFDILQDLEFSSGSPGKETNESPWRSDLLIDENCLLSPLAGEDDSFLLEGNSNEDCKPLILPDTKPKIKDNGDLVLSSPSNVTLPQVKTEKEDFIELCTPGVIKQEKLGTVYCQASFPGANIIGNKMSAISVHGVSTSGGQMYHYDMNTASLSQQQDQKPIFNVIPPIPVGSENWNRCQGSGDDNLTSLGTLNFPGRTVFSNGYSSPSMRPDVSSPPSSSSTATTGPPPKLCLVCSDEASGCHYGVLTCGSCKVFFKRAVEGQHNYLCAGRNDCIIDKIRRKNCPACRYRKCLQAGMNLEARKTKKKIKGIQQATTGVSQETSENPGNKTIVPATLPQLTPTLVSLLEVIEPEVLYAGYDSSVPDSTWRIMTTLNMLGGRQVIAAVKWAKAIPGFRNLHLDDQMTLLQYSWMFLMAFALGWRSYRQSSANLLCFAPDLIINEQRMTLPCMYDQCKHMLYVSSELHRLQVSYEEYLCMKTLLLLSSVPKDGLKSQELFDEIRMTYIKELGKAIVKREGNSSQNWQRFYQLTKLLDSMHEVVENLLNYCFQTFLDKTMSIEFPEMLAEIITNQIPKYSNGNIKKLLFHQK
As to the kind of experiment: Displacement of FITC-dexamethasone from human recombinant glucocorticoid receptor alpha by fluorescence polarization assay.

Assay [2] addresses T1, Glucocorticoid receptor. As to the kind of experiment: Transrepression activity at GR in PMA-stimulated human A549 cells assessed as inhibition of AP1 response element-induced luciferase reporter gene activity. It is filed as cell-based. For orientation: A reporter such as luciferase makes a cellular process visible.
Assay [3] concerns the target T2, Androgen receptor (Homo sapiens, UniProt P10275).
T2 sequence (P10275 whole entry): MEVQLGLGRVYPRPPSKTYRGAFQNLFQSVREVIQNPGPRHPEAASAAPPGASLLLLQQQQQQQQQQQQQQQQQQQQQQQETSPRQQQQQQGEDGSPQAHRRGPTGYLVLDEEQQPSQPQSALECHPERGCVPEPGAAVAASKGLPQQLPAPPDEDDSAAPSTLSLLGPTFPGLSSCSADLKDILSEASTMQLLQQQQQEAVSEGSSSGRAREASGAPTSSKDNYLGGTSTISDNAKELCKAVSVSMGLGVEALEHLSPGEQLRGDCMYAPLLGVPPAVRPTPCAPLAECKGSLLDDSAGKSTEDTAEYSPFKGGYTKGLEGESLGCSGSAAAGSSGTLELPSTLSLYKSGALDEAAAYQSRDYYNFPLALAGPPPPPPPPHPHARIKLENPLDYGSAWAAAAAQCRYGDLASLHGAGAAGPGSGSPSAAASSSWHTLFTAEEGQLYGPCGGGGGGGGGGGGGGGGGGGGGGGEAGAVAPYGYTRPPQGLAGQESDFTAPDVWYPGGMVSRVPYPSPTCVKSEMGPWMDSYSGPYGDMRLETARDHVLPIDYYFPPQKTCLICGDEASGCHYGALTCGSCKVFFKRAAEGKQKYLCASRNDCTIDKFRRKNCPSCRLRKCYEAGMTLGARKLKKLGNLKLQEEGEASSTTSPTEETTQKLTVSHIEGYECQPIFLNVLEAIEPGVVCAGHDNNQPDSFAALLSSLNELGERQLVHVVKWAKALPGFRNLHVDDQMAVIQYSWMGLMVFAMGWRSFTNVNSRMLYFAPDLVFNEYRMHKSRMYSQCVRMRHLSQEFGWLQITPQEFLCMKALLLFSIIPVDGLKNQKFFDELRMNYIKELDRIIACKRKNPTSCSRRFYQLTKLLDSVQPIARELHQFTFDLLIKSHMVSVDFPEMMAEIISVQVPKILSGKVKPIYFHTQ
In words: Displacement of fluorescently labeled ligand from androgen receptor by fluorescence polarization assay.

The target in assay [4] is T3, Progesterone receptor (Homo sapiens, UniProt P06401).
T3 sequence (P06401 whole entry): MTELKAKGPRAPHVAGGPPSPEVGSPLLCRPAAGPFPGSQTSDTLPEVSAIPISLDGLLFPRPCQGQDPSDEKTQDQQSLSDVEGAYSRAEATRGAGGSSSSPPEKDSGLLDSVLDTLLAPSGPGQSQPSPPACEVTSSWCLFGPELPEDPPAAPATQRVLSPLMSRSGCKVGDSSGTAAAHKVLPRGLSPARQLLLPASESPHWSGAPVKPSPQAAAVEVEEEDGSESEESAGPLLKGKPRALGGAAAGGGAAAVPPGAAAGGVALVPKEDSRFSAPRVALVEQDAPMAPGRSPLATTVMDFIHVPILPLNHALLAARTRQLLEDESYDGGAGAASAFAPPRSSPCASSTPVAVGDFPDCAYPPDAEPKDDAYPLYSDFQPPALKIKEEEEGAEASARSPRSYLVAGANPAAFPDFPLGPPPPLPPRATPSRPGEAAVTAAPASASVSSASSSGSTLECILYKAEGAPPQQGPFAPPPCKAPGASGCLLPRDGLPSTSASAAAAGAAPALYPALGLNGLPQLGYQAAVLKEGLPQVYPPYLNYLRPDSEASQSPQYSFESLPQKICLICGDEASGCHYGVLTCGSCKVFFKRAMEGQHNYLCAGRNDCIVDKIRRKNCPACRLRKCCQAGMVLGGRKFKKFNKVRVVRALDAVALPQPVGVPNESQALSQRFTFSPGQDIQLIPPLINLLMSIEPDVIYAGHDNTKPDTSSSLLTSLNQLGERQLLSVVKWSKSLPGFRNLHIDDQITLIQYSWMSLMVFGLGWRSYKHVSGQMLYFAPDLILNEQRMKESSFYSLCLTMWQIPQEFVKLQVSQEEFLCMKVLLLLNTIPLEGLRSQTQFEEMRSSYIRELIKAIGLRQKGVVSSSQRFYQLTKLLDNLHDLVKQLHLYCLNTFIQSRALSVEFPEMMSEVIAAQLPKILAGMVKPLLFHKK
As to the kind of experiment: Displacement of […] from progesterone receptor by fluorescence polarization assay. Summed up:
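Fluorescence polarization competition binding: the test compound competes with a fluorescently labelled ligand for binding to the full-length receptor or its ligand-binding domain. IC50 is fitted from the polarization signal with a four-parameter logistic equation. Ki is derived by Cheng–Prusoff, Ki = IC50/(1 + ligand concentration/Kd). Values are means of duplicate experiments.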
(In general: Fluorescence polarisation rises when a labelled molecule tumbles more slowly, as on binding a larger partner.)

For the molecule `C[C@@]1(C(=O)Nc2nccs2)CC2c3ccccc3C1c1ccccc12`, the Ki (as a rule, a dissociation constant, usually derived from enzyme kinetics or from competition with a known ligand) came out at 1.3 nM in assay [1], 7.4 µM in assay [3] and 147 nM in assay [4]. Besides, the EC50 (usually the concentration at which the effect is half-maximal) in assay [2] amounted to 115 nM.
On to `C[C@@]1(C(=O)Nc2nccs2)CC2(C#N)c3ccccc3C1c1ccccc12`, for which the Ki in assay [1] was 0.9 nM; in assay [3], more than 10 µM; in assay [4], 34 nM. Moreover, the EC50 in assay [2] came out at 243 nM.
